Assay results of several laboratories.
Protocols differ between the studies behind these lines.

Structure (SMILES)	species	medium	route	dose	time	setting	concentration
CC1(C)NC(=O)N(c2ccc(F)c(Br)c2)C1=O	male Swiss mouse	plasma	oral	100 mg/kg	24 h		12500 ng/mL
Cc1nc2ccc(OCc3ccc(C(F)(F)F)cc3)cc2[nH]1	male BALB/c mouse	brain	intravenous	1 mg/kg	72 h		2.9 ng/g
CC1(C)NC(=O)N(c2ccc(F)c(S(C)(=O)=O)c2)C1=O	male Swiss mouse	plasma	oral	100 mg/kg	24 h		130 ng/mL
CC(C)(C)S(=O)(=O)c1cc2c(Nc3ccc4scnc4c3)ncnc2cc1OCCOP(=O)(O)O	BALB/c mouse	plasma	oral	10 mg/kg	30 min		1150 ng/mL
CC(C)n1ncc2c(C(=O)NCC3(C)CNC3)cc(C3CC3)nc21	female BALB/c mouse	plasma	intraperitoneal	50 mg/kg	4 h		1230 ng/mL
O=C1CCC(N2Cc3cc(C4CCN(Cc5ccccc5)CC4)ccc3C2=O)C(=O)N1 (stereo not drawn)	male CD-1 mouse	plasma	intravenous	1 mg/kg	15 min		136 ng/mL
NCc1cc2c(cc1F)C(=O)N(C1CCC(=O)NC1=O)C2 (stereo not drawn)	male CD-1 mouse	plasma	oral	10 mg/kg	40.2 min		85.3 ng/mL
CC(C)c1cc(C(=O)NCCN)c2cnn(C(C)C)c2n1	female BALB/c mouse	plasma	intraperitoneal	50 mg/kg	1 h		2860 ng/mL
Cc1ccc2c(c1)C(=O)[C@]1(O)CCN(c3ccc4nc(C)ccc4c3)C1=N2	mouse	brain	subcutaneous	10 mg/kg	30 min	single dose	3.7 µM
